PAFAH1B3 FP inh = PAFAH1B3 (human) inhibition | 0.28% of 340,000 active | recombinant PAFAH1B3, FP-rhodamine probe, fluorescence polarization | inhibition, % at 3.39 µM | AID 492972 | Q15102;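 active = inhibition above the screen-wide average of all tested compounds plus 3 SD, cut at about 25% in these data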
Target sequence (Q15102 whole entry, looked up): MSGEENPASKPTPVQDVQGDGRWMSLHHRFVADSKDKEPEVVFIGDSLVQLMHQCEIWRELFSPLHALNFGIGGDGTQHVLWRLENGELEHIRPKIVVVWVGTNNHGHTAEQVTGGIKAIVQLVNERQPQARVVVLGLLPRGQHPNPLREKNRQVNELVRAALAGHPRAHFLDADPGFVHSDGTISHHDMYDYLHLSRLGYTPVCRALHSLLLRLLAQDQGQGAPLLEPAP
ASAP1 inh = inhibitors of human ASAP1 ArfGAP activity | Q9ULH1 | ASAP1-stimulated ARF1 GTP hydrolysis, GDP FP detection | inhibition, % at 16.5 µM | 0.19% of 360,000 active | AID 624377; in the data active = inhibition above about 25%
pPAFAH inh = pPAFAH (human) enzyme inhibition | Q13093 | recombinant pPAFAH, FP-rhodamine probe fluorescence polarization | inhibition, % at 3.39 µM | 1.5% of 330,000 active | AID 463082;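 active = inhibition above the mean inhibition across the screen plus 3 SD, cut at about 25% in these data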;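 also: inhibitors block binding of the rhodamine activity-based probe so polarization drops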
PAFAH1B2 inh = blocks human PAF acetylhydrolase 1b catalytic subunit 2 | P68402 | recombinant PAFAH1B2, FP-rhodamine activity probe, fluorescence polarization | inhibition, % at 3.39 µM | 1.2% of 340,000 active | AID 492953;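 active = inhibition above the mean of all tested compounds plus 3 SD, cut at about 24% in these data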
Target sequence (P68402 whole entry, looked up): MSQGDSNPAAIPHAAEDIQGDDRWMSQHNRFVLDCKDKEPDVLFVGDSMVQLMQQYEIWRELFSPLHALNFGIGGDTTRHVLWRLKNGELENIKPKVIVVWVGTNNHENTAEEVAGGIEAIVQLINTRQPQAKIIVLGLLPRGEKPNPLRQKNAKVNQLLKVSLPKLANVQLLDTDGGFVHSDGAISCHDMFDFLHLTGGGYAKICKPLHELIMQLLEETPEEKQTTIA
ARFGAP1 inhibitor = inhibitors of rat ARFGAP1. Arfgap1-stimulated ARF1 GTP hydrolysis, GDP FP detection. 0.26% of 360,000 active. Q62848. inhibition, % at 16.5 µM;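 active = inhibition above a per-plate limit, mean inhibition of low control wells plus 3 SD, cut at about 25% in these data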
Target sequence (Q62848 1-136 limits assumed): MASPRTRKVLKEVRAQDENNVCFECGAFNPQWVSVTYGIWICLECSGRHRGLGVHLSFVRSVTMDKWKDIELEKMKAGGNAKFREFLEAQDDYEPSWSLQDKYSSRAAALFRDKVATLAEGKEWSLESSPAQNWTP
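system = rat Arfgap1 catalytic domain, aa 1-136 | technique = FP, GDP Alexa 633 tracer displaced from anti-GDP antibody, 620/688 nm | compound = one concentration, 16.5 µM, DMSO 1.26% | medium = HEPES-based buffer, pH 7.5 | timing = compound-enzyme preincubation 20 min, reaction 120 min, detection 60 min, 25 °C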
PAFAH2 inh = inhibitors of human PAFAH2; Q99487; recombinant PAFAH2, FP-rhodamine activity probe, fluorescence polarization; inhibition, % at 3.39 µM; 0.99% of 340,000 active; AID 492956;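 active = inhibition above the mean over all tested compounds plus 3 SD, cut at about 30% in these data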;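 also: inhibitors block probe labeling of enzyme so polarization drops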
A number is an active result; i = inactive; nt = no result given; + = active, no number. Shown are actives, neighbours in structure and some others; about 2.8% of the full set was active somewhere.

SMILES	PAFAH1B3 FP inh	ASAP1 inh	pPAFAH inh	PAFAH1B2 inh	ARFGAP1 inhibitor	PAFAH2 inh
CC1CCCCC1NC(=O)C(=O)NCC1CCCO1 (stereo unspecified)	i	i	i	i	i	i
COc1ccccc1N1CCN(C2CCCN(C(=O)CCC(C)=O)C2)CC1 (stereo unspecified)	i	i	i	i	i	i
CCCCN1C(=O)C(CC(=O)NCCCCc2ccccc2)CC(C(=O)N(C(C)C)C(C)C)=C1C (stereo unspecified)	nt	i	nt	nt	i	nt
O=C(COC(=O)c1sc2ccccc2c1Cl)NC1CCCCC1	i	i	31	i	i	i
COC(=O)c1cccc(NS(=O)(=O)c2cccs2)c1C	i	i	i	i	i	i
O=C(c1ccc2ccccc2n1)N1CCN(S(=O)(=O)c2ccc(Cl)cc2)CC1	i	i	i	28	i	i
Cc1cc(=O)[nH]c(SCC(=O)NC2CCCc3ccccc32)n1 (stereo unspecified)	i	i	i	i	i	i
CCOC(=O)N(C)C[C@H]1OCc2cnnn2CCCC(=O)N([C@@H](C)CO)C[C@@H]1C	nt	i	nt	nt	i	nt
CCOC(=O)c1c(NC(=O)c2ccco2)sc2c1CCCC2	i	i	i	i	i	i
COc1ccc([C@H]2CC(=O)C[C@@H](CCn3cc(-c4ccc(F)cc4)nn3)O2)cc1	nt	i	nt	nt	i	nt
Cc1ccc(NC(=O)Cc2nc(CCl)cs2)cc1	i	i	32	i	i	i
CN(C)/C=C1\Oc2ccc3ccccc3c2C1=O	i	i	i	i	i	i
N#CC1=C(SCC(=O)NC23CC4CC(CC(C4)C2)C3)NC(=O)C(C#N)C12CCCCC2 (stereo unspecified)	i	i	i	37	i	33
Cc1cc(NC(=O)CSCC(=O)OCC(=O)c2ccc(Br)cc2)no1	nt	i	nt	nt	i	nt
O=c1[nH]nc(CNc2ccc(OC(F)(F)F)cc2)c2ccccc12	i	i	i	i	i	i
NC(=O)c1c(NC(=O)CN2CCN(S(=O)(=O)c3ccccc3)CC2)sc2c1CCC2	i	i	i	35	i	i
COc1ccc(S(=O)(=O)N2C[C@H]3CON(C)[C@H]3C[C@H]2c2ccc(-c3cc4ccccc4o3)cc2)cc1	nt	i	nt	nt	i	nt
COc1ccccc1CNC(=O)COC(=O)Cc1ccc(Cl)cc1	i	i	27	i	i	i
CCN(C1CCCCC1)S(=O)(=O)c1ccc(S(=O)(=O)NCCc2ccncc2)cc1	i	i	i	25	i	i
Cc1nn(-c2ccccc2)c(Cl)c1/C=N/NC(=O)c1ccccc1NS(=O)(=O)c1cccs1	i	i	33	i	i	i
CCOc1cccc(NC(=O)Cc2cccs2)c1	i	i	i	i	i	i
COc1ccc(C(=O)OCC(=O)Nc2ccc(F)c(F)c2)cc1OC	i	i	30	i	i	82
CCCCc1n[nH]c(=S)n1Cc1ccc(Cl)cc1	i	i	i	27	i	i
CCCCn1c(N)c(N(CC(C)C)C(=O)CSC(C)C(=O)Nc2cc(C)on2)c(=O)[nH]c1=O (stereo unspecified)	i	i	i	i	i	i
CC(C)NC(=O)N(C)C[C@H]1Oc2c(NC(=O)c3ccc(-c4nccs4)cc3)cccc2C(=O)N([C@@H](C)CO)C[C@H]1C	i	i	i	i	i	i
SMILES	PAFAH1B3 FP inh	ASAP1 inh	pPAFAH inh	PAFAH1B2 inh	ARFGAP1 inhibitor	PAFAH2 inh
CC(C)N(C(=O)CSc1nc2ccccc2n1-c1ccccc1)C(C)C	i	i	31.5	i	i	i
CCn1nc(NC(=O)c2ccncc2)c2cc3cc(C)ccc3nc21	i	i	i	i	i	i
Cc1ccc(C)c(N=Nc2ccc(O)c3ncccc23)c1	i	i	26.6	i	i	i
O=C(COC(=O)Cc1ccc(Br)cc1)NC1CCCCC1	i	i	30	i	i	i
C(=N\Nc1nc(N2CCCCC2)nc(N2CCCCC2)n1)/c1c[nH]c2ccccc12	i	i	i	i	i	i
COc1ccc2c(CC(=O)NCc3ccc4c(c3)OCO4)coc2c1	i	i	31.8	i	i	i
COc1ccccc1Nc1ccc(Nc2ccccc2OC)nn1	i	i	i	i	i	i
Cc1ccnc(NS(=O)(=O)c2ccc(NC(=O)Cc3cccs3)cc2)n1	i	nt	34	i	nt	i
O=C(NCCc1ccc(Cl)cc1Cl)c1ccc2nc[nH]c2c1	i	i	i	29	i	i
NC(=O)c1ccc(Oc2ccc(Cl)c3ccccc23)c([N+](=O)[O-])c1	i	i	33.8	i	i	i
CCc1ccc(/C=C2/SC(=S)N(CCCC(=O)Nc3ccccc3C(=O)O)C2=O)cc1	i	i	i	61	i	44
O=C(O)c1cc(-c2ccc(/C=C3\NC(=O)N(c4ccccc4)C3=O)o2)ccc1Cl	i	i	i	i	i	i
CN(Cc1cnccn1)Cc1nc(Cc2ccccc2Cl)no1	i	i	i	i	i	i
Cc1ccc(F)cc1NC(=O)/C=C/c1ccc(S(=O)(=O)N2CCOCC2)cc1	i	i	i	i	i	i
Cc1ccc(CNn2cnnc2SCc2ccc(F)cc2)cc1	i	i	i	28	i	i
Cc1csc(NC(=O)c2ccco2)c1C(=O)c1ccccc1	i	i	26.1	i	i	i
CN1CCN(CCC=C2c3ccccc3Sc3ccc(S(=O)(=O)N(C)C)cc32)CC1	i	i	28	i	i	i
CS(=O)(=O)C1=NSC2=NC(=O)/C(=C\c3ccc(OS(=O)(=O)c4ccccc4)cc3)C(=N)N21	i	i	i	25	i	i
COCCn1c(C)cc(C(=O)COC(=O)c2ccc3c(c2)NC(=O)CS3)c1C	i	i	i	i	i	i
CCOc1cc(CNCCc2ccc(S(N)(=O)=O)cc2)ccc1OCc1ccc(Cl)cc1	i	i	i	28	i	i
O=C(NNC(=O)C1CCN(S(=O)(=O)c2ccc(Cl)cc2)CC1)c1ccccc1	i	i	i	34	i	i
CC(NC(=O)c1cccc(S(=O)(=O)N2CCCCCC2)c1)c1ccccc1 (stereo unspecified)	i	i	i	25	i	i
C/C(CC(=O)N1CCN(C=O)CC1)=N\NC(=O)c1ccc([N+](=O)[O-])cc1	i	i	i	i	i	i
NS(=O)(=O)c1cc(Cl)c(NC(=O)COC(=O)c2ccccn2)c(Cl)c1	i	i	i	i	i	i
O=C(NCCSc1ccc(Br)cc1)c1ccc2nc[nH]c2c1	i	i	30	47	i	i

Source: PubChem BioAssay
